The target of experiment [1] is T1, D(4) dopamine receptor (Homo sapiens, UniProt P21917).
T1 sequence (P21917 whole entry): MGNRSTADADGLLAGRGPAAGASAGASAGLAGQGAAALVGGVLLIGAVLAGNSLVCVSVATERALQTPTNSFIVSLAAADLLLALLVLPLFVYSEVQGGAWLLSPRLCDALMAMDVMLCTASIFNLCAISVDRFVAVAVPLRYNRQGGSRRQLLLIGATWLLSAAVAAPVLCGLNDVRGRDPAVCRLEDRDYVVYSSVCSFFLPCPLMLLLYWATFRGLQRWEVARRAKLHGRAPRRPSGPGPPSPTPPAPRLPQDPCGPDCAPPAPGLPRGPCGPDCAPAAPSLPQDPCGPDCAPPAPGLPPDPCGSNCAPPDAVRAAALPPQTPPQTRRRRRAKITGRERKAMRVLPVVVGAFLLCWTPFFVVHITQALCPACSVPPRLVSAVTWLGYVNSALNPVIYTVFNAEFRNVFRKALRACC
The experiment in a line: (§1) In vitro binding affinity at human cloned Dopamine receptor D4 expressed in Sf9 cell membranes.

In experiment [2] the target is T2, 5-hydroxytryptamine receptor 2A (Rattus norvegicus, UniProt P14842). The experiment in a line: In vitro binding affinity at 5-hydroxytryptamine 2A receptor in rat cortical membrane. Format: cell membranes. The method, boiled down: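 Frontal cortex membranes from female Wistar rats, stored at -80 °C. Incubated 30 min at 37 °C with 1 nM [3H]ketanserin; nonspecific binding with 10 µM methysergide; protein 2 mg/mL final. Filtered on PEI-presoaked GF/C and counted by scintillation. Nine concentrations in triplicate per curve, at least duplicate curves after a 10-6/10^-7 M prescreen. Ki by Cheng-Prusoff.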
T2 sequence (P14842 whole entry): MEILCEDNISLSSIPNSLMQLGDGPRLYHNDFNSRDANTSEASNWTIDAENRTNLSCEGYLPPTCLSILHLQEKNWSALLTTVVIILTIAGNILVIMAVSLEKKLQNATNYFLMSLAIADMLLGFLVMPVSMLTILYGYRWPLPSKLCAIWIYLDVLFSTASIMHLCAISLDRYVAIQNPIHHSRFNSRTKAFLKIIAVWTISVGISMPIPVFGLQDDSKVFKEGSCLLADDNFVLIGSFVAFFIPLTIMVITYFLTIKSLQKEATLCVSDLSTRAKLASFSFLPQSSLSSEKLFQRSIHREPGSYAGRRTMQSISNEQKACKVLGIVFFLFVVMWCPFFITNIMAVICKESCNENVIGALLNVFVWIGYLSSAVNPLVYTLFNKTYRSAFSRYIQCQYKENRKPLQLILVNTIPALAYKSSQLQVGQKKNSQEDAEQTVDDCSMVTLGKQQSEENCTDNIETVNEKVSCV

Experiment [3] addresses T3, Adrenergic receptor alpha-1 (Rattus norvegicus, UniProt P15823+P23944+P43140).
T3 sequence (P15823 whole entry): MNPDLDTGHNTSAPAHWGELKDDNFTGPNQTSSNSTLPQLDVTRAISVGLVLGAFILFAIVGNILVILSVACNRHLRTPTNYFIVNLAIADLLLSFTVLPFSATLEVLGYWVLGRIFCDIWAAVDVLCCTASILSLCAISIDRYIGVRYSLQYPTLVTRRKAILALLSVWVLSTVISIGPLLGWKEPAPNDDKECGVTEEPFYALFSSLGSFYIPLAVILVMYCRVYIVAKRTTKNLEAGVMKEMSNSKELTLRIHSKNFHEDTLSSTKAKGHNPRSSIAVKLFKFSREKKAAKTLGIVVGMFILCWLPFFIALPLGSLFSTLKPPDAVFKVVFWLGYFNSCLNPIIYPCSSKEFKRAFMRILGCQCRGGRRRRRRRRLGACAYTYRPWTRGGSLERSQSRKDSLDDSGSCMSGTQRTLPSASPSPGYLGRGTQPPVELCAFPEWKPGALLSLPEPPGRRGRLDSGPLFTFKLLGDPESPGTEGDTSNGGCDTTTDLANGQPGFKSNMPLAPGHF
T3 sequence (P23944 whole entry): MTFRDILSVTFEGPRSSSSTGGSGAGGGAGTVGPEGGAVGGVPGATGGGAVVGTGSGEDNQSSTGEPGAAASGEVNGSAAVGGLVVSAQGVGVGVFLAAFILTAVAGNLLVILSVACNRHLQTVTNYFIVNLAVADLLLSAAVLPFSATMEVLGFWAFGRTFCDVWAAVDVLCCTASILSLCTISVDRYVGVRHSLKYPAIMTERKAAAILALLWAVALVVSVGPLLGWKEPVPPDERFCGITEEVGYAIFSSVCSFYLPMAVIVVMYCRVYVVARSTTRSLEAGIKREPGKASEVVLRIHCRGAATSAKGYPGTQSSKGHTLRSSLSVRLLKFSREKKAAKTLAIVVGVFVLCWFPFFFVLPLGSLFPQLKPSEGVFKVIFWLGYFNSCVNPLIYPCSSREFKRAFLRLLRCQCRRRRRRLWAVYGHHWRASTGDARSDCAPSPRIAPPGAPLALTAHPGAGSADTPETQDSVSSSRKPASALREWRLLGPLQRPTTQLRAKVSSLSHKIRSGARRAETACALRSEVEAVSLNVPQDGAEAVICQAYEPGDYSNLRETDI
T3 sequence (P43140 whole entry): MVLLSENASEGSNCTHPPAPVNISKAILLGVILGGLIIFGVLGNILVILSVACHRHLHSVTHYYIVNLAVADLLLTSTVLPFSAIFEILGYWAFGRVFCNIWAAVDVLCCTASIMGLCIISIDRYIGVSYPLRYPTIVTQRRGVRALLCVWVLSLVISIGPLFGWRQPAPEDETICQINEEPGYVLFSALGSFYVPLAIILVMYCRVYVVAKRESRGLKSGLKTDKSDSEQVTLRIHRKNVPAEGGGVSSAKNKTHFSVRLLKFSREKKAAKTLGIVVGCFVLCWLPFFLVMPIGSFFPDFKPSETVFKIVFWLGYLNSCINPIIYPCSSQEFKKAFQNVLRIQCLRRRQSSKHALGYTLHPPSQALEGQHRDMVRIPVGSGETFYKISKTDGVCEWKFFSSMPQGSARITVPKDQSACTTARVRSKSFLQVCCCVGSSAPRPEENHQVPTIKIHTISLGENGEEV
The experiment in a line: In vitro binding affinity at Alpha-1 adrenergic receptor in rat cortical tissues.

Experiment [4] addresses T2, 5-hydroxytryptamine receptor 2A. Nature of the experiment: In vitro binding affinity at serotonin 5-hydroxytryptamine 2A receptor in rat cortical membrane. Format: cell membranes.
Experiment [5] concerns the target T1, D(4) dopamine receptor. The experiment is described as §1. The procedure, abridged:
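Sf9 membranes expressing human cloned D4.2, in 50 mM Tris-HCl pH 7.4 with 5 mM MgCl2, 5 mM EDTA, 5 mM KCl and 1.5 mM CaCl2. […] Filtration on GF/C. Six to nine concentrations in duplicate. Ki by Cheng-Prusoff.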
This is another data set of the same source.

Experiment [6] relates to Rattus norvegicus. Nature of the experiment: Compound was evaluated in paw test for the forelimb retraction in rat at effective dose of 20 (mg/kg). Format: functional.
The test system of experiment [7] is Mus musculus. The experiment in a line: Percentage of total immobility time after an intraperitoneal dose of 16 (mg/kg) in porsolt's test in mice. The experiment is classed as functional.
For experiment [8], the species on record is Rattus norvegicus. Nature of the experiment: Compound was evaluated in paw test for the hindlimb retraction in rat.
Experiment [9] deals with Mus musculus. The experiment in a line: Percentage of total immobility time after an intraperitoneal dose of 4 (mg/kg) in porsolt's test in mice. Format: functional.
Experiment [10] deals with Mus musculus. The experiment in a line: Percentage of total immobility time after an intraperitoneal dose of 8 (mg/kg) in porsolt's test in mice. Format: functional.
Experiment [11] concerns Mus musculus. The experiment in a line: Percentage of total immobility time after an intraperitoneal dose of 4 (mg/kg) in porsolt's test. Format: functional. The procedure, abridged:
(§2)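 Forced swimming (Porsolt) test in mice, with the compound given i.p. Immobility time was expressed as a percentage of the total immobility time of vehicle-treated animals. Significance was assessed against saline by Mann-Whitney U test, or against vehicle by analysis of variance with post hoc tests.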

Experiment [12] concerns Mus musculus. The experiment in a line: Percentage of total immobility time after an intraperitoneal dose of 16 (mg/kg) in porsolt's test. Format: functional. The procedure, abridged: as §2
For experiment [13], the system named is Mus musculus. The experiment in a line: Percentage of total immobility time after an intraperitoneal dose of 8 (mg/kg) in porsolt's test. The experiment is classed as functional. The procedure, abridged:
as §2

Experiment [14] relates to Rattus norvegicus. Nature of the experiment: Compound was evaluated in paw test for the hindlimb retraction at effective dose of 5 (mg/kg). The experiment is classed as functional.

This note sets out measurements from ChEMBL document CHEMBL1135647, “New pyridobenzodiazepine derivatives: modifications of the basic side chain differentially modulate binding to dopamine (D(4.2), D(2L)) and serotonin (5-HT(2A)) receptors” (J Med Chem, 2002).

The term Ki denotes a measure of affinity in units of concentration, obtained from inhibition or displacement. Read a high Ki as a looser hold on the target. In the case of `Clc1ccc2c(c1)C(NCCN1CCCC1)=Nc1cccnc1N2`, the results for the Ki in experiment [1] and in experiment [2] were 341 nM and 250 nM, respectively.
Turning to `Clc1ccc2c(c1)C(N1CCN(Cc3ccccc3)CC1)=Nc1cccnc1N2`, the Ki is 109 nM in [1], greater than 1000 nM in experiment [3] and greater than 1000 nM in experiment [2].
`Clc1ccc2c(c1)C(NCCc1ccccn1)=Nc1cccnc1N2`: the Ki in experiment [1] and in experiment [3] was greater than 1000 nM in each case.
Take `CN1CCCN(C2=Nc3cccnc3Nc3ccc(Cl)cc32)CC1`: the results for the Ki in experiment [1], in [4] and in [3] were 163 nM, 164 nM and greater than 1000 nM, respectively.
As for `Clc1ccc2c(c1)C(NC1CC3CCC(C1)N3Cc1ccccc1)=Nc1cccnc1N2` (stereo not given), the Ki in experiment [2] amounted to 36 nM.
For the compound `Clc1ccc2c(c1)C(N1CCN(C3CCCCC3)CC1)=Nc1cccnc1N2`, the Ki was 48 nM in [1] and 34 nM in experiment [2].
Consider `Cc1ccc2c(c1)C(NC1CC3CCC(C1)N3Cc1ccccc1)=Nc1cccnc1N2` (stereo not given), for which the Ki in [1] was 131 nM; in experiment [2], 34 nM.
For the compound `Cc1ccc2c(c1)C(N1CCN(C3CCCCC3)CC1)=Nc1cccnc1N2`, the Ki in experiment [1] amounted to 84 nM; in experiment [2], 33 nM.
In the case of `Cc1ccc2c(c1)C(N1CCN(c3cccc(C(F)(F)F)c3)CC1)=Nc1cccnc1N2`, the Ki in experiment [1], in experiment [3] and in experiment [2] was greater than 1000 nM throughout.
`Cc1ccc2c(c1)C(N1CCN(c3cccc(Cl)c3)CC1)=Nc1cccnc1N2`: the Ki in experiment [1], in experiment [3] and in [2] was greater than 1000 nM throughout.
Turning to `Cc1ccc2c(c1)C(N1CCN(Cc3ccccc3)CC1)=Nc1cccnc1N2`, the Ki in experiment [1] is 183 nM; in [3], greater than 1000 nM; in experiment [2], greater than 1000 nM.
As to `Cc1ccc2c(c1)C(NCCN(C)C)=Nc1cccnc1N2`, the Ki in experiment [1] was greater than 1000 nM; in experiment [3], greater than 1000 nM; in experiment [2], 150 nM.
Turning to `Cc1ccc2c(c1)C(N1CCN(c3ccccc3)CC1)=Nc1cccnc1N2`, the inhibitory constant (Ki) in experiment [5], in experiment [3] and in experiment [2] was greater than 1000 nM throughout.
`Cc1ccc2c(c1)C(NCCc1ccccn1)=Nc1cccnc1N2`: the inhibition constant Ki in experiment [1] was greater than 1000 nM.
As to `Clc1ccc2c(c1)C(NC1CCN(Cc3ccccc3)CC1)=Nc1cccnc1N2`, the Ki in experiment [1] is 89 nM; in experiment [3], 163 nM; in experiment [2], 81 nM.
With `Cc1ccc2c(c1)C(NCCCN(C)C)=Nc1cccnc1N2`, the Ki in [1], in experiment [3] and in experiment [2] was greater than 1000 nM in each case.
Consider `Clc1ccc2c(c1)C(N1CCN(c3ccccc3)CC1)=Nc1cccnc1N2`, for which the Ki in [1], in experiment [3] and in experiment [2] was greater than 1000 nM in each case.
Take `Cc1ccc2c(c1)C(NC1CCN(C)CC1)=Nc1cccnc1N2`: the figures for the Ki in experiment [1], in experiment [3] and in experiment [2] were 510 nM, 18 nM and 132 nM, respectively.
For `Cc1ccc2c(c1)C(NCCC1CCCN1C)=Nc1cccnc1N2` (stereo not given), the Ki in experiment [1] and in [2] was greater than 1000 nM each time.
Take `CN1CCC(NC2=Nc3cccnc3Nc3ccc(Cl)cc32)CC1`: the figures for the Ki in experiment [1] and in experiment [2] were 393 nM and 123 nM, respectively.
For the compound `Cc1ccc2c(c1)C(N1CCCN(C)CC1)=Nc1cccnc1N2`, the Ki was 356 nM in [1] and 303 nM in [2].
In the case of `FC(F)(F)c1cccc(N2CCN(C3=Nc4cccnc4Nc4ccc(Cl)cc43)CC2)c1`, the Ki in experiment [1], in experiment [3] and in [2] was greater than 1000 nM each time.
On to `Clc1cccc(N2CCN(C3=Nc4cccnc4Nc4ccc(Cl)cc43)CC2)c1`, for which the Ki in experiment [1] and in experiment [2] was greater than 1000 nM throughout.
On to `Clc1ccc2c(c1)C(NCCN1CCCCC1)=Nc1cccnc1N2`, for which the Ki is greater than 1000 nM in [1], 63 nM in experiment [3] and 357 nM in experiment [2].
For `Cc1ccc2c(c1)C(NCCN1CCOCC1)=Nc1cccnc1N2`, the Ki in experiment [1] and in experiment [2] was greater than 1000 nM in each case.
On to `Cc1ccc2c(c1)C(NC1CCN(Cc3ccccc3)CC1)=Nc1cccnc1N2`, for which the Ki was 46 nM in experiment [1], 100 nM in experiment [3] and 48 nM in experiment [2].
For `Cc1ccc2c(c1)C(N1CCN(CCc3ccccc3)CC1)=Nc1cccnc1N2`, the figures for the Ki in [1], in [3] and in experiment [2] were 37 nM, 172 nM and 36 nM, respectively.
Consider `CN(C)CCCNC1=Nc2cccnc2Nc2ccc(Cl)cc21`, for which the Ki in [1] and in experiment [3] was greater than 1000 nM each time.
For `Clc1ccc2c(c1)C(NCCN1CCOCC1)=Nc1cccnc1N2`, the Ki in experiment [1] and in experiment [3] was greater than 1000 nM throughout.
Regarding `Clc1ccc2c(c1)C(N1CCN(CCc3ccccc3)CC1)=Nc1cccnc1N2`, the Retraction time in [6] was 1 s; in [8] it was 2.5 s. Also, the Immobility in [7] was 49%; in experiment [9], 52%; in experiment [10] it was 36%. Further, the Ki in [1] was found to be 40 nM; in [3] it was 367 nM; in [2] it was 103 nM.
Turning to `Cc1ccc2c(c1)C(N1CCN(C)CC1)=Nc1cccnc1N2`, the Ki in [1] worked out at 36 nM; in [4], 37 nM; in experiment [3] it was 108 nM.
For `CN1CCN(C2=Nc3cccnc3Nc3ccc(Cl)cc32)CC1`, the results for the Ki in experiment [1], in [4] and in [3] were 24 nM, 35 nM and 79 nM, respectively.
For `CN1CCN(C2=Nc3cc(Cl)ccc3Nc3ccccc32)CC1` [CLOZAPINE], the Retraction time in experiment [6] turned out to be 1.1 s; in [14] it was 30 s. Moreover, the Immobility in [11] is given as 95%; in experiment [12] it was 139%; in [13], 103%.
